Assay results published in ChEMBL document CHEMBL1828603, “Synthesis, antimicrobial activity and possible mechanism of action of 9-bromo-substituted indolizinoquinoline-5,12-dione derivatives” (2011).
≈ marks a conversion by molar mass, not a printed value.

How the values were obtained:
Format in all cases: functional
[1] = system: Escherichia coli; assay: Antimicrobial activity against Escherichia coli ATCC 25922 by broth microdilution method
Method in brief: (§1)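 Two-fold broth microdilution in Mueller-Hinton broth. Compound in DMSO added to bacterial culture at 5 × 10^5 cells/ml, starting at 64 µg/ml, then serially doubled down. Incubated at 37 °C overnight and read as OD600. MIC taken as the minimum inhibitory concentration, obtained in at least two independent experiments.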

[2] = system: Pseudomonas aeruginosa; assay: Antimicrobial activity against Pseudomonas aeruginosa ATCC 27853 by broth microdilution method; method in brief: as §1
[3] = system: Salmonella enterica subsp. enterica serovar Paratyphi B; assay: Antimicrobial activity against Salmonella paratyphi B CMCC 50094 by broth microdilution method
Method in brief: (§2)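 Two-fold serial dilution in Mueller-Hinton broth, starting at 64 µg/ml. Compound was added as a DMSO solution to bacterial culture at 5 × 10^5 cells/ml, then double-diluted. Plates were incubated overnight at 37 °C and OD600 was read. MIC was taken from at least two independent experiments.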

[4] = system: Streptococcus; assay: Antimicrobial activity against hemolytic Streptococcus Group B CMCC 32210 by broth microdilution method; method in brief: as §1
[5] = system: Staphylococcus aureus; assay: Antimicrobial activity against Staphylococcus aureus ATCC 25923 by broth microdilution method; method in brief: as §1
[6] = system: Staphylococcus epidermidis; assay: Antimicrobial activity against Staphylococcus epidermidis ATCC 12228 by broth microdilution method; method in brief: as §1
[7] = system: Enterococcus faecalis; assay: Antimicrobial activity against Enterococcus faecalis ATCC 29212 by broth microdilution method; method in brief: as §1
[8] = system: Staphylococcus aureus; assay: Antimicrobial activity against methicillin-resistant Staphylococcus aureus ATCC 43300 by broth microdilution method; method in brief: as §2
[9] = system: Candida albicans; assay: Antifungal activity against Candida albicans ATCC 10231 by broth microdilution method
[10] = system: Staphylococcus aureus; assay: Ratio of MIC for vancomycin to compound for methicillin-resistant Staphylococcus aureus ATCC 43300 by broth microdilution method

Compound	MIC [1] [µg/mL]	MIC [2] [µg/mL]	MIC [3] [µg/mL]	MIC [4] [µg/mL]	MIC [5] [µg/mL]	MIC [6] [µg/mL]	MIC [7] [µg/mL]	MIC [8] [µg/mL]	MIC [9] [µg/mL]	Ratio [10]
O=C1c2cccnc2C(=O)c2c1c(C(=O)N1CCSCC1)c1ccc(Br)cn21	> 64	> 64	> 64	64 (≈ 140 µM)	> 64	> 64	> 64	64 (≈ 140 µM)	> 64	
COC(=O)c1c2c(n3cc(Br)ccc13)C(=O)c1ncccc1C2=O	64 (≈ 166 µM)	> 64	> 64	0.031 (≈ 0.0805 µM)	0.031 (≈ 0.0805 µM)	0.016 (≈ 0.0415 µM)	0.031 (≈ 0.0805 µM)	0.063 (≈ 0.164 µM)	> 64	16
O=C1c2cccnc2C(=O)c2c1c(C(=O)OCC(F)(F)F)c1ccc(Br)cn21	> 64	> 64	> 64	0.031 (≈ 0.0684 µM)	0.031 (≈ 0.0684 µM)	0.016 (≈ 0.0353 µM)	0.016 (≈ 0.0353 µM)	0.031 (≈ 0.0684 µM)	> 64	32
O=C1c2cccnc2C(=O)c2c1c(C(=O)NCCCN1CCCCC1)c1ccc(Br)cn21	> 64	> 64	> 64	1 (≈ 2.02 µM)	2 (≈ 4.04 µM)	8 (≈ 16.1 µM)	2 (≈ 4.04 µM)	4 (≈ 8.07 µM)	> 64	
CCN(CC)CCCNC(=O)c1c2c(n3cc(Br)ccc13)C(=O)c1ncccc1C2=O	> 64	> 64	> 64	1 (≈ 2.07 µM)	8 (≈ 16.6 µM)	4 (≈ 8.28 µM)	4 (≈ 8.28 µM)	8 (≈ 16.6 µM)	> 64	
CN(C)CCNC(=O)c1c2c(n3cc(Br)ccc13)C(=O)c1ncccc1C2=O	> 64	> 64	> 64	0.5 (≈ 1.13 µM)	4 (≈ 9.06 µM)	2 (≈ 4.53 µM)	1 (≈ 2.27 µM)	4 (≈ 9.06 µM)	> 64	
O=C1c2cccnc2C(=O)c2c1c(C(=O)N1CCOCC1)c1ccc(Br)cn21	> 64	> 64	> 64	16 (≈ 36.3 µM)	16 (≈ 36.3 µM)	32 (≈ 72.7 µM)	> 64	64 (≈ 145 µM)	> 64	
O=C1c2cccnc2C(=O)c2c1c(C(=O)N1CCCC1)c1ccc(Br)cn21	> 64	> 64	> 64	16 (≈ 37.7 µM)	8 (≈ 18.9 µM)	32 (≈ 75.4 µM)	> 64	64 (≈ 151 µM)	> 64	
O=C1c2cccnc2C(=O)c2c1c(C(=O)NCCN1CCCC1)c1ccc(Br)cn21	> 64	> 64	> 64	0.5 (≈ 1.07 µM)	4 (≈ 8.56 µM)	1 (≈ 2.14 µM)	2 (≈ 4.28 µM)	4 (≈ 8.56 µM)	> 64	
O=C1c2cccnc2C(=O)c2c1c(C(=O)NCCCN1CCCC1)c1ccc(Br)cn21	> 64	> 64	> 64	1 (≈ 2.08 µM)	8 (≈ 16.6 µM)	4 (≈ 8.31 µM)	4 (≈ 8.31 µM)	4 (≈ 8.31 µM)	> 64	
CCN(CC)CCNC(=O)c1c2c(n3cc(Br)ccc13)C(=O)c1ncccc1C2=O	> 64	> 64	> 64	0.5 (≈ 1.07 µM)	4 (≈ 8.52 µM)	2 (≈ 4.26 µM)	4 (≈ 8.52 µM)	4 (≈ 8.52 µM)	> 64	
O=C1c2cccnc2C(=O)c2c1c(C(=O)NCCN1CCCCC1)c1ccc(Br)cn21	64 (≈ 133 µM)	64 (≈ 133 µM)	64 (≈ 133 µM)	0.5 (≈ 1.04 µM)	1 (≈ 2.08 µM)	1 (≈ 2.08 µM)	2 (≈ 4.15 µM)	2 (≈ 4.15 µM)	> 64	
CC(=O)N1CCN(C(=O)c2c3c(n4cc(Br)ccc24)C(=O)c2ncccc2C3=O)CC1	> 64	> 64	> 64	16 (≈ 33.2 µM)	64 (≈ 133 µM)	> 64	> 64	> 64	> 64	
CN(C)CCCNC(=O)c1c2c(n3cc(Br)ccc13)C(=O)c1ncccc1C2=O	> 64	> 64	> 64	1 (≈ 2.2 µM)	4 (≈ 8.79 µM)	8 (≈ 17.6 µM)	4 (≈ 8.79 µM)	4 (≈ 8.79 µM)	> 64	
CCN(CC)C(=O)c1c2c(n3cc(Br)ccc13)C(=O)c1ncccc1C2=O	> 64	> 64	> 64	8 (≈ 18.8 µM)	8 (≈ 18.8 µM)	16 (≈ 37.5 µM)	16 (≈ 37.5 µM)	16 (≈ 37.5 µM)	> 64	
CN1CCN(C(=O)c2c3c(n4cc(Br)ccc24)C(=O)c2ncccc2C3=O)CC1	> 64	> 64	> 64	8 (≈ 17.6 µM)	16 (≈ 35.3 µM)	32 (≈ 70.6 µM)	> 64	32 (≈ 70.6 µM)	> 64	
O=C1c2cccnc2C(=O)c2c1c(C(=O)NCCCN1CCOCC1)c1ccc(Br)cn21	> 64	> 64	> 64	1 (≈ 2.01 µM)	8 (≈ 16.1 µM)	4 (≈ 8.04 µM)	4 (≈ 8.04 µM)	4 (≈ 8.04 µM)	> 64	
O=C1c2cccnc2C(=O)c2c1c(C(=O)NCCN1CCOCC1)c1ccc(Br)cn21	64 (≈ 132 µM)	64 (≈ 132 µM)	> 64	0.5 (≈ 1.03 µM)	1 (≈ 2.07 µM)	4 (≈ 8.28 µM)	4 (≈ 8.28 µM)	8 (≈ 16.6 µM)	> 64	
O=C1c2cccnc2C(=O)c2c1c(C(=O)OCCN1CCOCC1)c1ccc(Br)cn21	32 (≈ 66.1 µM)	> 64	> 64	0.063 (≈ 0.13 µM)	0.25 (≈ 0.516 µM)	0.25 (≈ 0.516 µM)	0.13 (≈ 0.268 µM)	0.25 (≈ 0.516 µM)	> 64	
O=C1c2cccnc2C(=O)c2c1c(C(=O)OCCN1CCCCC1)c1ccc(Br)cn21	4 (≈ 8.29 µM)	> 64	16 (≈ 33.2 µM)	0.031 (≈ 0.0643 µM)	0.063 (≈ 0.131 µM)	0.063 (≈ 0.131 µM)	0.031 (≈ 0.0643 µM)	0.5 (≈ 1.04 µM)	> 64	
CN(C)CCOC(=O)c1c2c(n3cc(Br)ccc13)C(=O)c1ncccc1C2=O	2 (≈ 4.52 µM)	> 64	1 (≈ 2.26 µM)	0.031 (≈ 0.0701 µM)	0.13 (≈ 0.294 µM)	0.13 (≈ 0.294 µM)	0.13 (≈ 0.294 µM)	0.13 (≈ 0.294 µM)	> 64	
CC1(C)S[C@@H]2[C@H](NC(=O)Cc3ccccc3)C(=O)N2[C@H]1C(=O)O [PENICILLIN G]	64 (≈ 191 µM)	> 64	2 (≈ 5.98 µM)	< 0.031	< 0.031	16 (≈ 47.8 µM)	2 (≈ 5.98 µM)	> 64		
